The results in this text go back to ChEMBL document CHEMBL3779787, “Amorfrutin C Induces Apoptosis and Inhibits Proliferation in Colon Cancer Cells through Targeting Mitochondria” (J Nat Prod, 2016).

Test [1] is described as follows: Antiproliferative activity against human PC3 cells assessed as cellular DNA content after 72 hrs by CyQUANT NF fluorescence assay relative to control. The class given is functional, PC-3. Summed up: (§1)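 Cells seeded at 750 (HT-29), 250 (PC-3) or 900 (T84, MCF7) cells/well, treated next day with concentration series for 72 h (HT-29, PC-3) or 96 h (T84, MCF7). Relative cell number from cellular DNA content by fluorescent DNA-binding dye. Variable-slope fit; efficiency = maximal inhibition (100% − Bottom) vs untreated; IC50 relative to the compound's own maximal efficiency.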

Test [2] concerns MCF7. Nature of the test: Antiproliferative activity against human MCF7 cells assessed as cellular DNA content after 96 hrs by CyQUANT NF fluorescence assay. The class given is functional, cell-based. The settings on record: MCF7, 96 h. An outline of the steps:
as §1

Test [3] relates to HT-29. The experiment in a line: Antiproliferative activity against human HT-29 cells assessed as cellular DNA content after 72 hrs by CyQUANT NF fluorescence assay. The class given is functional, cell-based. The following applies: HT-29, 72 h. An outline of the steps: as §1
The test system of test [4] is HT-29. The experiment in a line: Antiproliferative activity against human HT-29 cells assessed as cellular DNA content after 72 hrs by CyQUANT NF fluorescence assay relative to control. Type of test: functional. Summed up: as §1
For test [5], the system named is T84. Nature of the test: Antiproliferative activity against human T84 cells assessed as cellular DNA content after 96 hrs by CyQUANT NF fluorescence assay. The class given is functional, cell-based. The settings on record: T84, 96 h. Summed up:
as §1

The subject of test [6] is T84. The experiment in a line: Antiproliferative activity against human T84 cells assessed as cellular DNA content after 96 hrs by CyQUANT NF fluorescence assay relative to control. Type of test: functional. An outline of the steps: as §1
Test [7] is described as follows: Antiproliferative activity against human PC3 cells assessed as cellular DNA content after 72 hrs by CyQUANT NF fluorescence assay. The following applies: PC-3, 72 h. Type of test: functional, cell-based. An outline of the steps: as §1
Test [8] concerns MCF7. Nature of the test: Antiproliferative activity against human MCF7 cells assessed as cellular DNA content after 96 hrs by CyQUANT NF fluorescence assay relative to control. The class given is functional. Summed up:
as §1

The subject of test [9] is HT-29. Nature of the test: Induction of apoptosis in human HT-29 cells assessed as mitochondrial membrane depolarization after 5 mins by JC-1 dye-based fluorescence assay. The class given is functional, cell-based. Summed up:
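HT-29 (40 000 cells/well) treated with concentration series for 5 min at 37 °C, then JC-1 added for a further 10 min and washed. Red (560/590 nm) to green (485/520 nm) fluorescence ratio taken as ΔΨm; variable-slope fit for IC50; means ± SD, n = 4.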

Test [10] has as its system HT-29. Nature of the test: Induction of apoptosis in human HT-29 cells after 24 hrs by annexin V-FLUOS/propidium iodide staining-based flow cytometry. The class given is functional, cell-based.
In test [11] the test system is HT-29. Nature of the test: Increase in mitochondrial oxygen consumption in human HT-29 cells measured for 20 to 60 mins by time-resolved fluorescence assay. Type of test: functional, cell-based. An outline of the steps:
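Oxygen-sensitive MitoXpress-Xtra probe in phenol red-free DMEM/F-12 on HT-29 seeded 80 000/well the day before; 10 min at 37 °C, compounds added, wells sealed with mineral oil. Time-resolved fluorescence at 37 °C, 90 s intervals for 150 min, background subtracted. Lifetime slope from 20 to 60 min taken relative to untreated cells; means ± SEM, n = 8.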

In test [12] the test system is HT-29. Nature of the test: Increase in extracellular acidification rate in human HT-29 cells measured for 20 to 150 mins by time-resolved fluorescence assay relative to control. The class given is functional.

Active and inactive are the calls of the source. No cut-off for these calls is given here.

On to `O=c1[nH]cc(F)c(=O)[nH]1` [FLUOROURACIL], for which the Efficacy in test [1] was determined as 80%; with HT-29 [4], 68%; in the test on T84 [6], 76%; with MCF7 [8] it was 80%. Besides, the IC50 stood at 900 nM in the test with MCF7 [2], 5300 nM in the test on HT-29 [3], 6200 nM with T84 [5] and 4900 nM in test [7].

As for `CCc1c2c(nc3ccc(OC(=O)N4CCC(N5CCCCC5)CC4)cc13)-c1cc3c(c(=O)n1C2)COC(=O)[C@]3(O)CC` [IRINOTECAN], the Efficacy in test [1] is given as 76%; in the test with HT-29 [4], 71%; in the test on T84 [6] it was 82%; with MCF7 [8], 82%. The half-inhibitory concentration (IC50) was determined as 900 nM with MCF7 [2], 1900 nM with HT-29 [3], 1200 nM with T84 [5] and 800 nM in test [7].

With `COc1cc([C@@H]2c3cc4c(cc3[C@@H](O[C@@H]3O[C@@H]5CO[C@@H](C)O[C@H]5[C@H](O)[C@H]3O)[C@H]3COC(=O)[C@H]23)OCO4)cc(OC)c1O` [ETOPOSIDE], the Efficacy amounted to 84% in [1], 97% in the test with HT-29 [4], 90% in the test on T84 [6] and 78% with MCF7 [8]. Further, the IC50 in the test with MCF7 [2] worked out at 800 nM; in the test with HT-29 [3] it was 2200 nM; with T84 [5], 3000 nM; in test [7], 1100 nM.

Regarding `COC(=O)c1c(O)c(CC=C(C)C)c(OC)c(CC=C(C)C)c1CCc1ccccc1`, the outcome in the test with HT-29 [9] and in the test with HT-29 [10] was Active.

In the case of `CCCCCCC1C(=O)O[C@H](C)[C@H](NC(=O)c2cccc(NC=O)c2O)C(=O)O[C@@H](C)[C@@H]1OC(=O)CC(C)C` (stereo not given in full), the result with HT-29 [11] was Active. For the same compound, in the test on HT-29 [12], the “fold change (FC)” value came to 7.

For the compound `N#CC(C#N)=NNc1cccc(Cl)c1` [CARBONYL CYANIDE M-CHLOROPHENYLHYDRAZONE], the outcome in the test with HT-29 [11] was Active. Further, the “fold change (FC)” value in the test with HT-29 [12] was 3.

Turning to `COc1cc(CCc2ccccc2)c(C(=O)O)c(O)c1C/C=C(\C)CCC=C(C)C`, the Efficacy was 95% in test [1], 98% with HT-29 [4], 99% with T84 [6] and 94% in the test on MCF7 [8]. In addition, the IC50 in the test with MCF7 [2] was determined as 33000 nM; in the test with HT-29 [3], 20000 nM; in the test with T84 [5], 13000 nM; in test [7] it was 32000 nM.

Regarding `COc1c(CC=C(C)C)c(CCc2ccccc2)c(C(=O)O)c(OC)c1CC=C(C)C`, the result in the test with HT-29 [9] and in the test with HT-29 [10] was Active.
